Drawing on ChEMBL document CHEMBL5120972, “Small-Molecule Inhibitors of the MLL1 CXXC Domain, an Epigenetic Reader of DNA Methylation” (ACS Med Chem Lett, 2022), this text covers IC50 and Activity for nine compounds.

Activity calls are given as the source filed them. The rule behind the calls is not given here.

The term IC50 denotes the concentration that inhibits the measured activity by half.

Histone-lysine N-methyltransferase 2A, sequence (Q03164 1-2718 limits assumed): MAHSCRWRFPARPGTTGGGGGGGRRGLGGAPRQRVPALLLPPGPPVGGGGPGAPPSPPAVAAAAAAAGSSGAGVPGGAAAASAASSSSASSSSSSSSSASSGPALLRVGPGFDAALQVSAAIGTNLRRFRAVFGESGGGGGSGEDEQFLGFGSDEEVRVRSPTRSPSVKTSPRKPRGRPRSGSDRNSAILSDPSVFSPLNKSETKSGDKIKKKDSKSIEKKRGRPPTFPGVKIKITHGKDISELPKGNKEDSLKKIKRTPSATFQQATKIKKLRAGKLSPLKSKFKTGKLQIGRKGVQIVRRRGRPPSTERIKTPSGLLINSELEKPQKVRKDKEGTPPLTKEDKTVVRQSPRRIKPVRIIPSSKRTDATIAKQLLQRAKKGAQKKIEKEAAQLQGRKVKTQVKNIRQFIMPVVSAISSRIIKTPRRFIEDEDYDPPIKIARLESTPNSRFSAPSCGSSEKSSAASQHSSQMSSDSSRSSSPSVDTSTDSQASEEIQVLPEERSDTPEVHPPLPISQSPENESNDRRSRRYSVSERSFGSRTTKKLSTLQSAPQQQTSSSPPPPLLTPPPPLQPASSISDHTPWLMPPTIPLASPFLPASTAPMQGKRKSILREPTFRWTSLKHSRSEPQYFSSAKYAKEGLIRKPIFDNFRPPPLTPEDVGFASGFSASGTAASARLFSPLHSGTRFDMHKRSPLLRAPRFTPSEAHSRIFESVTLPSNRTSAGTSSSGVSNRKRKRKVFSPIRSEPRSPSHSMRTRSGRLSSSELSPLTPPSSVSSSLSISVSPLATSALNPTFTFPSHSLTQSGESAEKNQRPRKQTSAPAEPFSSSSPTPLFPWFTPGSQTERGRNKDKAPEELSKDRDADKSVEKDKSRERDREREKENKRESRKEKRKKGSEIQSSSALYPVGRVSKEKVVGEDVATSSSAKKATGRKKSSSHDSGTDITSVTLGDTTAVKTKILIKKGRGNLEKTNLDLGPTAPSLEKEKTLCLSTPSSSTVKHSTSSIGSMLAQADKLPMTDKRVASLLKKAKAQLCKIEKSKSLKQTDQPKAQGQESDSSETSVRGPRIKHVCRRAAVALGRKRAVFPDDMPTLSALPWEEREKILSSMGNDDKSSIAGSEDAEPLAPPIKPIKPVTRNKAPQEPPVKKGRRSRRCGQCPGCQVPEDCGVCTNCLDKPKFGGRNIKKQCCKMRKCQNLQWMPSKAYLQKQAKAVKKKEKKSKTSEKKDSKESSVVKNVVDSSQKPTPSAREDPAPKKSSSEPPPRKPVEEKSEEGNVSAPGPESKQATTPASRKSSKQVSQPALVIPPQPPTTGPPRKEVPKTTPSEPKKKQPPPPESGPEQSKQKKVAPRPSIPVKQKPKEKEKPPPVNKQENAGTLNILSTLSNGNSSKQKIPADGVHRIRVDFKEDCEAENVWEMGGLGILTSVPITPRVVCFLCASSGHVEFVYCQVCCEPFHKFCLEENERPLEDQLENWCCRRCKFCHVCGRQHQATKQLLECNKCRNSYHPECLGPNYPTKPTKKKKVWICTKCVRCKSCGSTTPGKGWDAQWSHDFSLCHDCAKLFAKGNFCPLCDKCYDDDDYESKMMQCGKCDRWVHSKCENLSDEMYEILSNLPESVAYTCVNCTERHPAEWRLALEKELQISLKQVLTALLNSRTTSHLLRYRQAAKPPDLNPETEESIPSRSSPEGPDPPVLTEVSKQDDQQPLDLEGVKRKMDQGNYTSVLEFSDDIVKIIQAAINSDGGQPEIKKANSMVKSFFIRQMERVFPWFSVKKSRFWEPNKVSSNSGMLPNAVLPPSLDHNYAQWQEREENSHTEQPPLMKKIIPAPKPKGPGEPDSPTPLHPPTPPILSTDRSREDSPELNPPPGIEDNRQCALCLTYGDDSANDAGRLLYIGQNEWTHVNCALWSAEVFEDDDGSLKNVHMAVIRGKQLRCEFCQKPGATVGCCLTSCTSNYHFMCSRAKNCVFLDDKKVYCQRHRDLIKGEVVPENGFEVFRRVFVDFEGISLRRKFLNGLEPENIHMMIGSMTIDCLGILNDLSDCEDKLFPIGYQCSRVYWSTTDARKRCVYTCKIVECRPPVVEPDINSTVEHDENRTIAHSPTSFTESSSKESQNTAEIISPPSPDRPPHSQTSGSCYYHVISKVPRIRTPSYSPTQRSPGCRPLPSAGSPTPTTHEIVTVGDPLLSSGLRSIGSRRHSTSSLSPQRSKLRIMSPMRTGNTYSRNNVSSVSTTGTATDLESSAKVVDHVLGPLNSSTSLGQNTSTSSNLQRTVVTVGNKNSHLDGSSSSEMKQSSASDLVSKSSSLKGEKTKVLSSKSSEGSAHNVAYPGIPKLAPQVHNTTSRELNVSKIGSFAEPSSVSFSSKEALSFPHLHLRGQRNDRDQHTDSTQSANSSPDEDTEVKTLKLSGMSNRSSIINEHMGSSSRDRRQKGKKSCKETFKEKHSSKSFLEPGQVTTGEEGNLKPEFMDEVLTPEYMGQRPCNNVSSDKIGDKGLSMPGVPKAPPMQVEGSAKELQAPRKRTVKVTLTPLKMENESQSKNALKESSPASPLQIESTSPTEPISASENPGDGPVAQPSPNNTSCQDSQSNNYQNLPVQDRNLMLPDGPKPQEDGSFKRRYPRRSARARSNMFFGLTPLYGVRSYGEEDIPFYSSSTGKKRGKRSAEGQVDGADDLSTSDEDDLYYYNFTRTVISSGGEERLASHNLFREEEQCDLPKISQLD
Histone-lysine N-methyltransferase 2A, sequence (Q03164 2719-3969 limits assumed): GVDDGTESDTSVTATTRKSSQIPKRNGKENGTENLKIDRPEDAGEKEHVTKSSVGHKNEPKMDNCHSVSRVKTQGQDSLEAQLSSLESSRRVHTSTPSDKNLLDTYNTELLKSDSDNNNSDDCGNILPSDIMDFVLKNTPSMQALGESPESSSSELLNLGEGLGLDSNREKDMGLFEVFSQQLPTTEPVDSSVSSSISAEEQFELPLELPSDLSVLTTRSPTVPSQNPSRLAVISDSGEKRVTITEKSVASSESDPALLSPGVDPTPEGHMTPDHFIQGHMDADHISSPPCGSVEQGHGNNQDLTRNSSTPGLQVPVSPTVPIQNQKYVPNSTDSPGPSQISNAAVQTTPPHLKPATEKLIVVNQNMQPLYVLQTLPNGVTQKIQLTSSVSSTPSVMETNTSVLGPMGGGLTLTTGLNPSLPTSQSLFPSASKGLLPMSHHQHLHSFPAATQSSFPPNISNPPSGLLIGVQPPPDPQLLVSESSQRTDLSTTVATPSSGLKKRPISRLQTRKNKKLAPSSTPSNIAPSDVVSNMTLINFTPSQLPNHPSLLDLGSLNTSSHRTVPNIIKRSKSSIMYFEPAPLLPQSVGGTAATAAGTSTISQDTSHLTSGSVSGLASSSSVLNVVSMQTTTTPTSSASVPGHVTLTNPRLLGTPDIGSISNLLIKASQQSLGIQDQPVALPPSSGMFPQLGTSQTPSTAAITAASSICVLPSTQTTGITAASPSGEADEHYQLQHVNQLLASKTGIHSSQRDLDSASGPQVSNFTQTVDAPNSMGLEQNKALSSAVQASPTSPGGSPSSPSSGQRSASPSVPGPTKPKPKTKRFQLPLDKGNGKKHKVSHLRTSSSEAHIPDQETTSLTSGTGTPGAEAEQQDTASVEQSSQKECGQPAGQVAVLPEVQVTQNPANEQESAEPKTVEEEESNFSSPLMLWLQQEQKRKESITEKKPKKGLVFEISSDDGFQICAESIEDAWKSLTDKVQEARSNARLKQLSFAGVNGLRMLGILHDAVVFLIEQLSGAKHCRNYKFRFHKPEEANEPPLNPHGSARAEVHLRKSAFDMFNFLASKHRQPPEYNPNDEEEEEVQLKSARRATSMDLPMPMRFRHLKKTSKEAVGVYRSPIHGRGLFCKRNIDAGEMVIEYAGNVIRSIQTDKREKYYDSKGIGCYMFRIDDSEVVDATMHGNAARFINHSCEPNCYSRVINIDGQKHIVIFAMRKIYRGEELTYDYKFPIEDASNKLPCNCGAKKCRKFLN

One assay has as its target Histone-lysine N-methyltransferase 2A (Homo sapiens, UniProt Q03164). Kind of assay: Inhibition of GST-tagged human MLL1 (1147 to 1203 residues) expressed in Escherichia coli BL21 cells incubated for 30 mins by fluorescence polarization assay. Summed up: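 Competition fluorescence polarization assay. CXXC domain protein is held at 2× its own KD. All domains are expressed and purified by the same method. Standard deviations come from three separate measurements.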
On the technique in general: Fluorescence polarisation rises when a labelled molecule tumbles more slowly, as on binding a larger partner.
As for `C=CC(=O)N1CCC(C(=O)NS(=O)(=O)c2ccc(Cl)cc2)(c2ccccc2)CC1`, 153 µM corresponded to half-maximal inhibition (IC50). On the same count and under the same terms, the value for `C=CC(=O)N1CCC(C(=O)O)(c2cccc(OCC)c2)CC1` was 51 µM; that for `C=CC(=O)N1CCC(C(=O)NS(=O)(=O)c2ccc(OC)cc2)(c2ccccc2)CC1` was 76 µM.

In turn, `C=CC(=O)N1CCC(C(=O)NS(=O)(=O)c2ccc(C)cc2)(c2ccccc2)CC1` showed an IC50 of 136 µM. Compared with the last compound, the IC50 is about 1.8-fold higher. Same read-out and setting: the value for `C=CC(=O)N1CCC(C(=O)O)(c2ccc(C)cc2)CC1` was 495 µM. Compound `C=CC(=O)N1CCC(C(=O)NS(=O)(=O)c2ccc(F)cc2)(c2ccccc2)CC1` registered an IC50 of 74 µM. This IC50 is about 6.7-fold lower than that of the compound before.

With `C=CC(=O)N1CCC(C(=O)O)(c2ccc(N(C)C)cc2)CC1`, the IC50 came out at 827 µM. Against the preceding compound, the IC50 is about 11-fold higher. As for `C=CC(=O)N1CCC(C(=O)NS(=O)(=O)CC)(c2ccccc2)CC1`, half-maximal inhibition (IC50) required 114 µM.

The next assay has as its system MV4-11. Put plainly: Anti-proliferative activity against human MV4-11 cells harboring MLL fusion protein assessed as inhibition of cell viability upto 120 uM for 72 hrs by MTT assay. In kind it is functional, cell-based. In a few lines: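 MV4-11 MLL-fusion leukemia cells are exposed to compound across a concentration range for 72 h. Growth is read out by MTT assay, with three replicates.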
For `C=CC(=O)N1CCC(C(=O)OCC)(c2ccccc2)CC1`, the outcome was Active.
